Experimental data from publication PMC9015489 (Chemmedchem, 2022).

What was measured:
[1] = test system: Vero‐E6 cells
[2] = biological target: human adenosine A2A receptors (Homo sapiens, UniProt P29274); assay: Radioligand competition binding assay with [3H]CGS-21680
Method in brief: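 Membranes from CHO-S cells recombinantly expressing the human adenosine A2A receptor. Competition with the A2A-selective agonist radioligand [3H]CGS-21680. Test compound run at concentrations from 10 nM to 100 μM. Read-out is % inhibition of radioligand binding, with Ki estimated; n=3.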

[3] = test system: NRF2‐ARE pathway; assay: AREc32 luciferase reporter gene assay; type: cell-based; details: for ARE specificity ratio, SR: SR = IC10/ECIR1.5, AREc32 cells, 24 h exposure
Method in brief: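 AREc32 cells in DMEM+GlutaMAX with 10% FBS and pen/strep, 2650/well, attached 24 h at 37 °C, 5% CO2. Test compound (1×10−15 to 1×10−2 M) for 24 h; tert‐butylhydroquinone as positive control. Luciferase read after PBS washes and Tris/Triton lysis. IR = signal/mean unexposed; ECIR1.5 by linear fit for IR<4. Imaged confluency versus unexposed cells gave IC10 from the linear range.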

[4] = test system: SARS‐CoV‐2 (B.3 strain); assay: Vero-E6 SARS-CoV-2 plaque reduction assay; type: cell-based
[5] = Experimental distribution coefficient logD7.4; type: physicochemical; details: pH 7.4
[6] = biological target: human serum albumin (Homo sapiens, UniProt P02768); assay: Plasma protein binding estimated by an HPLC-based method; type: in vitro ADME
human serum albumin, sequence (P02768 25-609): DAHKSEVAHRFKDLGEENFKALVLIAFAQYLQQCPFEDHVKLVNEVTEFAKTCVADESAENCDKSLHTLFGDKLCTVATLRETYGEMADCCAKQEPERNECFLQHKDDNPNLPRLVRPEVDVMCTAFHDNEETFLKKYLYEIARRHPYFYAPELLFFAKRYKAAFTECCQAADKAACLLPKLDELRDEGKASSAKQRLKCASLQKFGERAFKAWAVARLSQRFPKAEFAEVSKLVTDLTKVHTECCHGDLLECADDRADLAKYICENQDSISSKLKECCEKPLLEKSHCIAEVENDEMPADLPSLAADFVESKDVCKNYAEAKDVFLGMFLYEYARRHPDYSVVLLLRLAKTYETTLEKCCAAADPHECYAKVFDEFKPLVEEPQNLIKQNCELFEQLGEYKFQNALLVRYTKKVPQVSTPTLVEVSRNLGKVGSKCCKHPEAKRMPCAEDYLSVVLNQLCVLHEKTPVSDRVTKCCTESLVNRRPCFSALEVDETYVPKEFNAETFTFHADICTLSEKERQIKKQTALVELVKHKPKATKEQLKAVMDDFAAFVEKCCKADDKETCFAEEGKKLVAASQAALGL

[7] = read-out: % inhibition of radioligand binding

human adenosine A2A receptors, sequence (P29274 whole entry): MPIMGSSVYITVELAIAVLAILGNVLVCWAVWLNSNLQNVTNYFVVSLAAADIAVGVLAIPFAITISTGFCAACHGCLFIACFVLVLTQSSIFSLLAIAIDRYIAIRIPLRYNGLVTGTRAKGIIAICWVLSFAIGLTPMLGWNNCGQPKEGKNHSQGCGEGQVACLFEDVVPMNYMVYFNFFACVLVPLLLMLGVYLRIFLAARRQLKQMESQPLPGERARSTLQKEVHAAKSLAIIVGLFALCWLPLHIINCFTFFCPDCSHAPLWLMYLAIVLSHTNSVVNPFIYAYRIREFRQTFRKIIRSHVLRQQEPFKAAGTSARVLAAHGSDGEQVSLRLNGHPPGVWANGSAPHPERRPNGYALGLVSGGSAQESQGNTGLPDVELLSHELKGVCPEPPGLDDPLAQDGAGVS

| Structure (SMILES) | ARE specificity ratio, SR [3] | chromatographic logD [5] | fraction unbound [6] | other results |
| --- | --- | --- | --- | --- |
| C=C1CC[C@@H]2[C@](C)(CO)[C@H](O)CC[C@@]2(C)[C@@H]1C/C=C1/C(=O)OC[C@H]1O [Compound 1, Andrographolide] | 19.4 |  |  | Effect on Vero-E6 cell proliferation (crystal violet staining) ([1]; at 10 μM): inhibited cell proliferation; Toxicity on attached Vero-E6 cells ([1]; at any concentration (0.5-10 μM)): did not show toxicity; Ki [2]: > 100 µM; inhibition at 10 µM [2, 7]: 7%; inhibition at 100 µM [2, 7]: 33% |
| C=C1CCC2[C@](C)(CO)[C@H](O)CC[C@@]2(C)[C@@H]1CCC1C(=O)OC[C@H]1O (stereo partly drawn) [Compound 11, (4S)‐3‐[2‐[(1R,5R,6R,8aS)‐6‐Hydroxy‐5‐(hydroxymethyl)‐5,8 a‐dimethyl‐2‐methylene‐decalin‐1‐yl]ethyl]‐4‐hydroxy‐tetrahydrofuran‐2‐one] |  |  |  | Anti-SARS-CoV-2 activity (in words) [4]: did not possess anti‐SARS‐CoV‐2 activities |
| C=C1CCC2[C@](C)(C(=O)NCCC)[C@H](O)CC[C@@]2(C)[C@@H]1C/C=C1/C(=O)OC[C@H]1O (stereo partly drawn) [16 a, (1S,2R,4aS,5R)‐2‐Hydroxy‐5‐[(2E)‐2‐[(4S)‐4‐hydroxy‐2‐oxo‐tetrahydrofuran‐3‐ylidene]ethyl]‐1,4 a‐dimethyl‐6‐methylene‐N‐propyl‐decalin‐1‐carboxamide] | 35.6 | 1.9 | 0.17 |  |
| C=C1CCC2[C@](C)(C(=O)NCCc3ccccc3)[C@H](O)CC[C@@]2(C)[C@@H]1C/C=C1/C(=O)OC[C@H]1O (stereo partly drawn) [16 b, (1S,2R,4aS,5R)‐2‐Hydroxy‐5‐[(2E)‐2‐[(4S)‐4‐hydroxy‐2‐oxo‐tetrahydrofuran‐3‐ylidene]ethyl]‐1,4 a‐dimethyl‐6‐methylene‐N‐(2‐phenylethyl)decalin‐1‐carboxamide] | 10.8 | 2.5 | 0.62 |  |
| CC(C)(C)c1cc(O)ccc1O [Tert‐butylhydroquinone, reference compound] |  |  |  | ECIR1.5 ([3]; effect concentration causing an induction ratio (IR) of 1.5, linear model, 24 h): 3.4 ± 0.2 µM |
| C=C1CCC2[C@](C)(C(=O)NCCOCCOCCOCCOC)[C@H](O)CC[C@@]2(C)[C@@H]1C/C=C1/C(=O)OC[C@H]1O (stereo partly drawn) [16 c, (1S,2R,4aS,5R)‐2‐Hydroxy‐5‐[(2E)‐2‐[(4S)‐4‐hydroxy‐2‐oxo‐tetrahydrofuran‐3‐ylidene]ethyl]‐N‐[2‐[2‐[2‐(2‐methoxy‐ethoxy)ethoxy]ethoxy]ethyl]‐1,4 a‐dimethyl‐6‐methylene‐decalin‐1‐carboxamide] | 13.3 | 1.3 | 0.08 |  |
